Assay results taken from ChEMBL document CHEMBL4321879, “Novel Class of Colony-Stimulating Factor 1 Receptor Kinase Inhibitors Based on an o-Aminopyridyl Alkynyl Scaffold as Potential Treatment for Inflammatory Disorders” (J Med Chem, 2020).

Columns and labels:
[1] = target: Fibroblast growth factor receptor 2 (Homo sapiens, UniProt P21802); assay: Inhibition of recombinant human N-terminal His6-tagged FGFR2 (456 to 770 residues) expressed in baculovirus infected Sf21 insect cells using poly (Glu, Tyr)4:1 as substrate measured after 1 hr by ELISA
How it was run: (§1)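 Recombinant kinase was incubated with compound in reaction buffer containing 5 μM ATP, in wells precoated with poly(Glu,Tyr) 4:1, for 1 h at 37 °C. Phosphorylation was detected by ELISA.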

[2] = target: Fibroblast growth factor receptor 3 (Homo sapiens, UniProt P22607); assay: Inhibition of recombinant human N-terminal His6-tagged FGFR3 (447 to 761 residues) expressed in baculovirus infected Sf21 insect cells using poly (Glu, Tyr)4:1 as substrate measured after 1 hr by ELISA; how it was run: as §1
[3] = target: Fibroblast growth factor receptor 1 (Homo sapiens, UniProt P11362); assay: Inhibition of recombinant human N-terminal GST-tagged FGFR1 (456 to 765 residues) expressed in baculovirus infected Sf21 insect cells using poly (Glu, Tyr)4:1 as substrate measured after 1 hr by ELISA; how it was run: as §1
[4] = target: Fibroblast growth factor receptor 4 (Homo sapiens, UniProt P22455); assay: Inhibition of recombinant human N-terminal His6-tagged FGFR4 (442 to 755 residues) expressed in baculovirus infected Sf21 insect cells using poly (Glu, Tyr)4:1 as substrate measured after 1 hr by ELISA
How it was run: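 ELISA kinase assay: recombinant kinase added to wells precoated with poly(Glu,Tyr)4:1 and incubated with compound in reaction buffer containing 5 μM ATP, 37 °C for 1 h; wells then washed before antibody detection.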

[5] = target: Macrophage colony-stimulating factor 1 receptor (Homo sapiens, UniProt P07333); assay: Inhibition of recombinant CSF1R (unknown origin) using poly (Glu, Tyr)4:1 as substrate measured after 1 hr by ELISA
RAW264.7 [6] = assay: Antiinflammatory activity in mouse RAW264.7 cells assessed as reduction in LPS-induced IL6 release measured after 24 hrs by ELISA; format: functional, cell-based; conditions: RAW264.7, 24 h
How it was run: (§2)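 RAW264.7 cells in DMEM with 10% FBS and 0.125% DMSO were incubated with compound, then primed with LPS 1 μg/mL for 24 h. Supernatant TNF-α and IL-6 measured by mouse ELISA. IC50 from log(inhibitor) versus normalized response nonlinear fit.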

[7] = Cytotoxicity against mouse RAW264.7 cells assessed as reduction in cell viability measured after 24 hrs by CCK8 assay; format: cell-based
How it was run: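 RAW264.7 cells were seeded in triplicate in DMEM and exposed to compound for 24 h. CCK-8 was added, incubated 1 h, and absorbance read at 450 nm with 570 nm reference. CC50 from log(inhibitor) versus normalized response nonlinear fit.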

RAW264.7 [8] = assay: Antiinflammatory activity in mouse RAW264.7 cells assessed as reduction in LPS-induced TNFalpha release measured after 24 hrs by ELISA; format: functional, cell-based; conditions: RAW264.7, 24 h; how it was run: as §2

Chain of Macrophage colony-stimulating factor 1 receptor (P07333 whole entry): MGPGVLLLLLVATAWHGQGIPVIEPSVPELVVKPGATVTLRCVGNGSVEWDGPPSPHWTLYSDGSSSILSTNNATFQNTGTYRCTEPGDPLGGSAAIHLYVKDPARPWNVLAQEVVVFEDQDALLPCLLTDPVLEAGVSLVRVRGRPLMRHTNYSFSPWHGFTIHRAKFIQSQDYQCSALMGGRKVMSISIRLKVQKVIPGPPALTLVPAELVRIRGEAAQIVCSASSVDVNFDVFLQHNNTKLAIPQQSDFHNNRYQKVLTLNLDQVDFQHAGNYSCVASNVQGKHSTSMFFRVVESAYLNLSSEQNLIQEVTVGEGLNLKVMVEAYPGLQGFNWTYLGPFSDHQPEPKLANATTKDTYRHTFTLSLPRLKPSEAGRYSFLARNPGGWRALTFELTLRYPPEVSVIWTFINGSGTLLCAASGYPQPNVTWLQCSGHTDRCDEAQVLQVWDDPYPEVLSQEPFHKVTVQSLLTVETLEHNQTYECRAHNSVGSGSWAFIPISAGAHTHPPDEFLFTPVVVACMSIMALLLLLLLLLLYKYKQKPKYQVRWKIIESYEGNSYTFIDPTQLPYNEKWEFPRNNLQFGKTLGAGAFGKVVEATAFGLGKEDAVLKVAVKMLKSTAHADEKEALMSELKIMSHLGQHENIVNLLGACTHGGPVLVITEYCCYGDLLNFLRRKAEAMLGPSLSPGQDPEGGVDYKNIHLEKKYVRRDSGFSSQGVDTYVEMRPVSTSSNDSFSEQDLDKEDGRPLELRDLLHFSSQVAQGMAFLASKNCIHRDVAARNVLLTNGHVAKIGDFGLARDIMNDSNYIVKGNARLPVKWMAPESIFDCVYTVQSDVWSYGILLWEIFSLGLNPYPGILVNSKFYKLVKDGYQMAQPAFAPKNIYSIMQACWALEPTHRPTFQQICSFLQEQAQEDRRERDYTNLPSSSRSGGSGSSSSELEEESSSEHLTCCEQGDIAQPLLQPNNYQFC
Chain of Fibroblast growth factor receptor 1 (P11362 whole entry, the tested form may be a part): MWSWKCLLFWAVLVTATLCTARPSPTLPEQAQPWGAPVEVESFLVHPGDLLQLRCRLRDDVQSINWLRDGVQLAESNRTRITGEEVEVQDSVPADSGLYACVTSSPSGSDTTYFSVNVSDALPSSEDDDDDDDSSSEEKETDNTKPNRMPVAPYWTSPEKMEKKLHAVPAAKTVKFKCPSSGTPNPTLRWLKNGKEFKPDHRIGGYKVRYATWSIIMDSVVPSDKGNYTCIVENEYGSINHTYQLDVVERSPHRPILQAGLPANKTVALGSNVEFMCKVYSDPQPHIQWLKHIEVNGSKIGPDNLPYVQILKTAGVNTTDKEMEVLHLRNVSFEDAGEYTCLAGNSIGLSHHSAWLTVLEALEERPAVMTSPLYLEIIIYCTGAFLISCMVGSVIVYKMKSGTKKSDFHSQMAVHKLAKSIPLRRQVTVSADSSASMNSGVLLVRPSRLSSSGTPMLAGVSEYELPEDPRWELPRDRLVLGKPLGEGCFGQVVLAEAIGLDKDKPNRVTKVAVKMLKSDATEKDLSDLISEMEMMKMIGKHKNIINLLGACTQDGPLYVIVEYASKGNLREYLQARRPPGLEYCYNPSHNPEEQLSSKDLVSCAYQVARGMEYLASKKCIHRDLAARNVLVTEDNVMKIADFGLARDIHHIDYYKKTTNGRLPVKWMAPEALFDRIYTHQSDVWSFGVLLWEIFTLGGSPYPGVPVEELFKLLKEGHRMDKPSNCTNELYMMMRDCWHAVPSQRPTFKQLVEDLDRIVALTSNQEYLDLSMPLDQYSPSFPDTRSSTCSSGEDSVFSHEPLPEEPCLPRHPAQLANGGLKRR
Chain of Fibroblast growth factor receptor 4 (P22455 whole entry, the tested form may be a part): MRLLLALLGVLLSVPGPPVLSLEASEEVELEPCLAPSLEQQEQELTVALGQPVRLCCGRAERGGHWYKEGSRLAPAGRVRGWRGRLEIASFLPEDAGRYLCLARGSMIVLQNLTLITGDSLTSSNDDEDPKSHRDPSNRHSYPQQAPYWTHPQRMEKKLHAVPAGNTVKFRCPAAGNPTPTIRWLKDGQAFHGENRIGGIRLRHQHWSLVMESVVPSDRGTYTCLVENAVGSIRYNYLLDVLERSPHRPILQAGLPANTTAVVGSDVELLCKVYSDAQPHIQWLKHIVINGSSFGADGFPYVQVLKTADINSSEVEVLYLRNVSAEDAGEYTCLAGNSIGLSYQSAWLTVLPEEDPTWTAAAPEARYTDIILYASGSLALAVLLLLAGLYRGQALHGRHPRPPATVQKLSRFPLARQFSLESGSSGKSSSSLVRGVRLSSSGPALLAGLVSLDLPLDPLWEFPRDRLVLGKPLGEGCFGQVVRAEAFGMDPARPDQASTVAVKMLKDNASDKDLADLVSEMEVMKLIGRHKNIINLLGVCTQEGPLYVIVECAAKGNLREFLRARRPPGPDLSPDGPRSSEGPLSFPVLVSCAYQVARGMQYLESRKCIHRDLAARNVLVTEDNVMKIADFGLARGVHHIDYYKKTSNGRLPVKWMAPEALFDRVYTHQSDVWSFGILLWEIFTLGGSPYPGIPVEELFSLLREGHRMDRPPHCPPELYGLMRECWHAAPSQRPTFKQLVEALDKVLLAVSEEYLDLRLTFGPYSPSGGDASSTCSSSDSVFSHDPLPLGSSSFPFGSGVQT
Chain of Fibroblast growth factor receptor 3 (P22607 whole entry, the tested form may be a part): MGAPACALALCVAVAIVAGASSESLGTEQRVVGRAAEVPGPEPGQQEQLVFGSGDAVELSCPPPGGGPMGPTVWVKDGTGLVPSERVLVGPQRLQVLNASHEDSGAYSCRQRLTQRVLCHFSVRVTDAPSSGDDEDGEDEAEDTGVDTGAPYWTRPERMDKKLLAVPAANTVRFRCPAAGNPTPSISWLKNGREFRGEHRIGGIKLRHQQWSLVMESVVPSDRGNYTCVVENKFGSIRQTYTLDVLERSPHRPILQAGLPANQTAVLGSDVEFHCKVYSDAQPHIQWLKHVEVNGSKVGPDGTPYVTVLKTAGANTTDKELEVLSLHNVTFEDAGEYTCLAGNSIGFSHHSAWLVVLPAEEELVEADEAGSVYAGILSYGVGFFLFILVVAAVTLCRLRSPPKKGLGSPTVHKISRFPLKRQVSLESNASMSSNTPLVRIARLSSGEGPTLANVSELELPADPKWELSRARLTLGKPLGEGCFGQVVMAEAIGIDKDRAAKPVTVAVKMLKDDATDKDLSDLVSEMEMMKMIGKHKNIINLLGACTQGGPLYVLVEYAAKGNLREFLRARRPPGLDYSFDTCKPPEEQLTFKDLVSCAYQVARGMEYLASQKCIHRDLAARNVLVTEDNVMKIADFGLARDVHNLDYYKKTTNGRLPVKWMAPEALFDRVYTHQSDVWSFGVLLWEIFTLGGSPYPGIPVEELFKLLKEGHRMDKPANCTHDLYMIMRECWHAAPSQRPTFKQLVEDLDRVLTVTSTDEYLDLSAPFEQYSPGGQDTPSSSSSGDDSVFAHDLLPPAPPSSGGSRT
Chain of Fibroblast growth factor receptor 2 (P21802 whole entry, the tested form may be a part): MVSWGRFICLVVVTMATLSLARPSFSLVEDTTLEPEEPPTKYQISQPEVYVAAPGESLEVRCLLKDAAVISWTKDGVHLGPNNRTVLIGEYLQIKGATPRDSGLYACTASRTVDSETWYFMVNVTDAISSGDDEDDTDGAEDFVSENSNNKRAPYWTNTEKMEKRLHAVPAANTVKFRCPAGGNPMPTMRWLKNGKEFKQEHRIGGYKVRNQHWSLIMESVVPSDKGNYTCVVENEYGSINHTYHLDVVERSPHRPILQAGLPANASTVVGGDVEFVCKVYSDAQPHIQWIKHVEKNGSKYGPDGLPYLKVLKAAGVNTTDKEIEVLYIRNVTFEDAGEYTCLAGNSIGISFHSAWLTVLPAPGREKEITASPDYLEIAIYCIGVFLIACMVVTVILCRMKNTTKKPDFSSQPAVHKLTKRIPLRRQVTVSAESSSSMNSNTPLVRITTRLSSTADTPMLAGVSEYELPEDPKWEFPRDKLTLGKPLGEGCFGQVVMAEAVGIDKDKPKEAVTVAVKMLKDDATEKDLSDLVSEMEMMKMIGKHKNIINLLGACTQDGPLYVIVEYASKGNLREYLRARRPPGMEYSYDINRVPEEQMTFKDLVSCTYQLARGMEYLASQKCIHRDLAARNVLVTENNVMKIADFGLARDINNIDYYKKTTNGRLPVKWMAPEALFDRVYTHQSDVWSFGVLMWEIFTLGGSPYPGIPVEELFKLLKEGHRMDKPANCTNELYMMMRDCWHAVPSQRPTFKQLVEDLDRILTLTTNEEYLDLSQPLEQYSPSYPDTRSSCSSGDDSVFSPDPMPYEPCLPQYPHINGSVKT

Row | Compound | IC50 [5] | other results
1 | COc1cc(NC(=O)c2ccc(C)c(C#Cc3cncc4ccccc34)c2)cc(OC)c1 | 23.4 nM | IC50 [1]: > 1000 nM; IC50 [2]: > 1000 nM; IC50 [3]: > 1000 nM; IC50 [4]: > 1000 nM
2 | COc1cc(NC(=O)c2ccc(C)c(C#Cc3cc(C(N)=O)cnc3N)c2)cc(OC)c1 | 3.5 nM | –
3 | COc1cc(NC(=O)c2ccc(C)c(C#Cc3cnc4cccnn34)c2)cc(OC)c1 | 25.1 nM | –
4 | FC(F)(F)c1ccc(CNc2ccc(Cc3c[nH]c4ncc(Cl)cc34)cn2)cn1 [PEXIDARTINIB] | – | IC50 (RAW264.7 [6]): 430 nM; CC50 at 24 h [7]: 20.5 µM; IC50 (RAW264.7 [8]): 400 nM
5 | COc1cc(NC(=O)c2cccc(C#Cc3cc(-c4cnn(C)c4)cnc3N)c2)cc(OC)c1 | 16.1 nM | –
6 | COc1cc(NC(=O)c2ccc(C)c(C#Cc3cc(Cl)cnc3N)c2)cc(OC)c1 | 16.6 nM | –
7 | CNC(=O)c1cnc(N)c(C#Cc2cc(C(=O)Nc3cc(OC)cc(OC)c3)ccc2C)c1 | 8.1 nM | –
8 | COc1cc(NC(=O)c2ccc(C(F)(F)F)c(C#Cc3cc(-c4cnn(C)c4)cnc3N)c2)cc(OC)c1 | > 1000 nM | –
9 | COc1cc(NC(=O)c2ccc(F)c(C#Cc3cc(-c4cnn(C)c4)cnc3N)c2)cc(OC)c1 | 160 nM | –
10 | COc1cc(NC(=O)c2ccc(C)c(C#Cc3cccnc3)c2)cc(OC)c1 | 219 nM | –
11 | COc1cc(NC(=O)c2ccc(C(C)C)c(C#Cc3cc(-c4cnn(C)c4)cnc3N)c2)cc(OC)c1 | > 1000 nM | –
12 | COC(=O)c1cnc(N)c(C#Cc2cc(C(=O)Nc3cc(OC)cc(OC)c3)ccc2C)c1 | 5.5 nM | –
13 | COc1cc(NC(=O)c2ccc(C)c(C#Cc3cccnc3N)c2)cc(OC)c1 | 28.5 nM | –
14 | Cc1ccc(C(=O)Nc2ccc(CN3CCN(C)CC3)c(C(F)(F)F)c2)cc1C#Cc1cncc2ccccc12 | 46 nM | –
15 | Cc1ccc(CNc2ccc(Cl)cc2)cc1C#Cc1cc(-c2cnn(C)c2)cnc1N | > 1000 nM | –
16 | COc1cc(NC(=O)c2ccc(Cl)c(C#Cc3cc(-c4cnn(C)c4)cnc3N)c2)cc(OC)c1 | 6.5 nM | –
17 | COc1cc(NC(=O)c2ccc(OC)c(C#Cc3cc(-c4cnn(C)c4)cnc3N)c2)cc(OC)c1 | 263 nM | –

Further lines, with some results ahead:

Row | IC50 [5] | Compound | other results
18 | 2.4 nM | Cc1ccc(C(=O)Nc2cccc(C(F)(F)F)c2)cc1C#Cc1cc(-c2cnn(C)c2)cnc1N | –
19 | 318 nM | Cc1ccc(C(=O)Nc2ccccc2Cl)cc1C#Cc1cc(-c2cnn(C)c2)cnc1N | –
20 | 20.2 nM | COc1ccccc1NC(=O)c1ccc(C)c(C#Cc2cc(-c3cnn(C)c3)cnc2N)c1 | –
21 | 1.3 nM | Cc1ccc(C(=O)Nc2cccc(Cl)c2)cc1C#Cc1cc(-c2cnn(C)c2)cnc1N | –
22 | 5.9 nM | Cc1ccc(C(=O)Nc2ccc(Cl)cc2Cl)cc1C#Cc1cc(-c2cnn(C)c2)cnc1N | –
23 | 2.6 nM | COc1cc(NC(=O)c2ccc(C)c(C#Cc3cc(-c4cnn(C)c4)cnc3N)c2)cc(OC)c1 | –
24 | 10.8 nM | Cc1ccc(C(=O)Nc2ccc(Cl)c(Cl)c2)cc1C#Cc1cc(-c2cnn(C)c2)cnc1N | –
25 | 6.5 nM | Cc1ccc(C(=O)Nc2ccccc2)cc1C#Cc1cc(-c2cnn(C)c2)cnc1N | –
26 | 3 nM | Cc1ccc(C(=O)Nc2ccc(C(F)(F)F)cc2)cc1C#Cc1cc(-c2cnn(C)c2)cnc1N | –
27 | > 1000 nM | Cc1ccc(C(=O)N(C)c2ccc(Cl)cc2)cc1C#Cc1cc(-c2cnn(C)c2)cnc1N | –
28 | 1.4 nM | COc1ccc(NC(=O)c2ccc(C)c(C#Cc3cc(-c4cnn(C)c4)cnc3N)c2)cc1 | –
29 | 1.4 nM | COc1cccc(NC(=O)c2ccc(C)c(C#Cc3cc(-c4cnn(C)c4)cnc3N)c2)c1 | –
30 | 7.2 nM | Cc1ccc(NC(=O)c2ccc(Cl)cc2)cc1C#Cc1cc(-c2cnn(C)c2)cnc1N | –
31 | > 1000 nM | Cc1cc(C(=O)Nc2ccc(Cl)cc2)ccc1C#Cc1cc(-c2cnn(C)c2)cnc1N | –
